Data taken from ChEMBL document CHEMBL1128718, “2-Substituted penems with amino acid-related side chains: synthesis and antibacterial activity of a new series of beta-lactam antibiotics” (1995).
In brackets after ≈: the same amount, converted by molar mass.

Legend:
Assay type in all cases: functional
[1] = test system: Enterococcus faecium; assay: In Vitro Anti Bacterial Activity (MIC90) against 90% of tested clinical Isolates of Enterococcus faecium(47)
In short: (§1)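 Over 500 clinical isolates tested in total; the line gives the isolate count. MIC90 for aerobes by dilution in Mueller Hinton 2 medium, inoculum 10⁴ cells/mL, incubated 24 h at 37 °C.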

[2] = test system: Clostridium perfringens; assay: In Vitro Anti Bacterial Activity (MIC90) against 90% of tested clinical Isolates of Clostridium perfringens(27)
In short: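 MIC90 over clinical isolates of this anaerobic species, taken from the MIC distribution. Anaerobes were tested on Wilkins-Chalgren agar with an inoculum of 10⁵ cells/mL and incubated 24–48 h at 37 °C.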

[3] = test system: Escherichia coli; assay: In Vitro antibacterial activity against (Ec) Escherichia coli ATCC 25922
In short: (§2)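 Panel of standard ATCC strains plus modified strains: methicillin-resistant, hyperpermeable, β-lactamase-producing (TEM1, TEM2, SHV) and β-lactamase-lacking. MIC determined in Mueller Hinton 2 medium, inoculum 10⁴ cells/mL, incubated 24 h at 37 °C.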

[4] = test system: Streptococcus pyogenes; assay: In Vitro Anti Bacterial Activity (MIC90) against 90% of tested clinical Isolates of Streptococcus pyogenes(31)
[5] = test system: Escherichia coli; assay: In Vitro Anti Bacterial Activity (MIC90) against 90% of tested clinical Isolates of Escherichia coli; in short: as §1
[6] = test system: Staphylococcus aureus; assay: In vitro antibacterial activity against Sa MR(I) heterogeneous methicillin resistant Staphylococcus aureus
In short: (§3)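 MIC was determined in Mueller Hinton 2 medium with an inoculum of 10⁴ cells/mL and incubation for 24 h at 37 °C. Strains: Sa(I) is S. aureus ATCC 29213; Sa MR(I) is a heterogeneous methicillin-resistant S. aureus; Sa MR(II) is a homogeneous methicillin-resistant S. aureus.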

[7] = test system: Staphylococcus aureus; assay: In vitro antibacterial activity against Sa(II) Staphylococcus aureus ATCC 25923; in short: as §2
[8] = test system: Staphylococcus aureus; assay: In Vitro Anti Bacterial Activity (MIC90) against 90% of tested clinical Isolates of Staphylococcus aureus MV (20)
[9] = test system: Staphylococcus aureus; assay: In Vitro Anti Bacterial Activity (MIC90) against 90% of tested clinical Isolates of Staphylococcus aureus MS (6); in short: as §1
[10] = test system: Acinetobacter calcoaceticus subsp. anitratus; assay: In Vitro Anti Bacterial Activity (MIC90) against 90% of tested clinical Isolates of Acinetobacter anitratus(20); in short: as §1
[11] = test system: Streptococcus agalactiae; assay: In Vitro Anti Bacterial Activity (MIC90) against 90% of tested clinical Isolates of Streptococcus agalactiaeB(21)
[12] = test system: Klebsiella aerogenes; assay: In Vitro Anti Bacterial Activity (MIC90) against 90% of tested clinical Isolates of Enterobacter aerogenes(19); in short: as §1
[13] = test system: Bacteroides fragilis; assay: In Vitro Anti Bacterial Activity (MIC90) against 90% of tested clinical Isolates of Bacteroides fragilis(15)
In short: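 Anaerobic clinical isolates. MIC90 by dilution in Wilkins-Chalgren agar, inoculum 10⁵ cells/mL, incubated 24–48 h at 37 °C.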

[14] = test system: Morganella morganii; assay: In Vitro Anti Bacterial Activity (MIC90) against 90% of tested clinical Isolates of Morganella morganii(10); in short: as §1
[15] = test system: Listeria monocytogenes; assay: In Vitro Anti Bacterial Activity (MIC90) against 90% of tested clinical Isolates of Listeria monocytogenes (20); in short: as §1
[16] = test system: Staphylococcus epidermidis; assay: In Vitro Anti Bacterial Activity (MIC90) against 90% of tested clinical Isolates of Staphylococcus epidermidis (13); in short: as §1
[17] = test system: Klebsiella pneumoniae; assay: In Vitro Anti Bacterial Activity (MIC90) against 90% of tested clinical Isolates of Klebsiella pneumoniae(20); in short: as §1
[18] = test system: Escherichia coli; assay: In Vitro antibacterial activity against (Ec TEM2) Escherichia coli […] strain; in short: as §2
[19] = test system: Streptococcus pneumoniae; assay: In Vitro Anti Bacterial Activity (MIC90) against 90% of tested clinical Isolates of Streptococcus pneumoniae (23)
[20] = test system: Pseudomonas aeruginosa; assay: In Vitro antibacterial activity against (Pa) hyperpermeable Pseudomonas aeruginosa […] strain; in short: as §2
[21] = test system: Yersinia sp.; assay: In Vitro Anti Bacterial Activity (MIC90) against 90% of tested clinical Isolates of Yersinia species(20); conditions: Yersinia sp. (in: enterobacteria)
[22] = test system: Pseudomonas aeruginosa; assay: In Vitro antibacterial activity against (Pa) Pseudomonas aeruginosa ATCC 27853; in short: as §2
[23] = test system: Escherichia coli; assay: In Vitro antibacterial activity against (Ec TEM1) Escherichia coli […] strain; in short: as §2
[24] = test system: Escherichia coli; assay: In Vitro antibacterial activity against (Ec L) Escherichia coli […] strain; in short: as §2
[25] = test system: Pseudomonas aeruginosa; assay: In Vitro antibacterial activity against (Pa G242) hyperpermeable Pseudomonas aeruginosa strain; in short: as §2
[26] = test system: Stenotrophomonas maltophilia; assay: In Vitro Anti Bacterial Activity (MIC90) against 90% of tested clinical Isolates of Xanthomonas maltophilia(9); in short: as §1
[27] = test system: Enterococcus faecalis; assay: In Vitro antibacterial activity against (Ef) Enterococcus faecalis ATCC 29212; in short: as §2
[28] = test system: Haemophilus influenzae; assay: In Vitro Anti Bacterial Activity (MIC90) against 90% of tested clinical Isolates of Haemophilus Influenzae(21)
In short: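 Clinical isolates. MIC90 in Haemophilus Test Medium Base plus Haemophilus Test Medium Supplement, inoculum 10⁴ cells/mL, incubated 24–48 h at 37 °C.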

[29] = test system: Staphylococcus aureus; assay: In vitro antibacterial activity against Sa MR(II) homogeneous methicillin resistant Staphylococcus aureus; in short: as §3
[30] = test system: Providencia stuartii; assay: In Vitro Anti Bacterial Activity (MIC90) against 90% of tested clinical Isolates of Providencia stuartii(10); in short: as §1
[31] = test system: Escherichia coli; assay: In Vitro antibacterial activity against (Ec DC2) hyperpermeable Escherichia coli strain; in short: as §2
[32] = test system: Aeromonas; assay: In Vitro Anti Bacterial Activity (MIC90) against 90% of tested clinical Isolates of Aeromonas species(21); in short: as §1
[33] = test system: Pseudomonas aeruginosa; assay: In Vitro Anti Bacterial Activity (MIC90) against 90% of tested clinical Isolates of Pseudomonas aeruginosa(11); in short: as §1
[34] = test system: Moraxella catarrhalis; assay: In Vitro Anti Bacterial Activity (MIC90) against 90% of tested clinical Isolates of Branhamella catarrhalis(27)
[35] = test system: Staphylococcus aureus; assay: In vitro antibacterial activity against Sa(I) Staphylococcus aureus ATCC 29213; in short: as §3
[36] = test system: Escherichia coli; assay: In Vitro antibacterial activity against (Ec SHV) Escherichia coli […] strain; in short: as §2
[37] = test system: Proteus mirabilis; assay: In Vitro Anti Bacterial Activity (MIC90) against 90% of tested clinical Isolates of Proteus mirabilis(16); in short: as §1
[38] = test system: Proteus vulgaris; assay: In Vitro Anti Bacterial Activity (MIC90) against 90% of tested clinical Isolates of Proteus vulgaris(10); in short: as §1
[39] = test system: Citrobacter freundii; assay: In Vitro Anti Bacterial Activity (MIC90) against 90% of tested clinical Isolates of Citrobacter freundii(20); in short: as §1
[40] = test system: Providencia rettgeri; assay: In Vitro Anti Bacterial Activity (MIC90) against 90% of tested clinical Isolates of Providencia rettgeri(10); in short: as §1
[41] = test system: Enterococcus faecalis; assay: In Vitro Anti Bacterial Activity (MIC90) against 90% of tested clinical Isolates of Enterococcus faecalis(47); in short: as §1
[42] = test system: Listeria monocytogenes; assay: In Vitro Anti Bacterial Activity (MIC 90) against 90% of tested clinical Isolates of Listeria monocytogenes (20); in short: as §1

C[C@@H](O)[C@H]1C(=O)N2C(C(=O)O)=C(CN3C[C@H](O)C[C@H]3C(N)=O)S[C@H]12
MIC90 [1]: > 64 µg/mL | MIC90 [2]: 0.25 µg/mL (≈ 0.7 µM) | MIC [3]: 0.03 µg/mL (≈ 0.0839 µM) | MIC90 [4]: 0.03 µg/mL (≈ 0.0839 µM) | MIC90 [5]: 0.015 µg/mL (≈ 0.042 µM) | MIC [6]: 0.25 µg/mL (≈ 0.7 µM) | MIC [7]: 0.12 µg/mL (≈ 0.336 µM) | MIC90 [8]: > 32 µg/mL | MIC90 [9]: 0.12 µg/mL (≈ 0.336 µM) | MIC90 [10]: 16 µg/mL (≈ 44.8 µM) | MIC90 [11]: 0.06 µg/mL (≈ 0.168 µM) | MIC90 [12]: 16 µg/mL (≈ 44.8 µM) | MIC90 [13]: 32 µg/mL (≈ 89.5 µM) | MIC90 [14]: 8 µg/mL (≈ 22.4 µM) | MIC90 [15]: 0.12 µg/mL (≈ 0.336 µM) | MIC90 [16]: 1 µg/mL (≈ 2.8 µM) | MIC90 [17]: 0.5 µg/mL (≈ 1.4 µM) | MIC [18]: 0.25 µg/mL (≈ 0.7 µM) | MIC90 [19]: 0.03 µg/mL (≈ 0.0839 µM) | MIC [20]: 0.2 µg/mL (≈ 0.56 µM) | MIC90 [21]: 0.15 µg/mL (≈ 0.42 µM) | MIC [22]: > 64 µg/mL | MIC [23]: 0.12 µg/mL (≈ 0.336 µM) | MIC [24]: 0.03 µg/mL (≈ 0.0839 µM) | MIC [25]: 0.06 µg/mL (≈ 0.168 µM) | MIC90 [26]: > 64 µg/mL | MIC [27]: 2 µg/mL (≈ 5.6 µM) | MIC90 [28]: 4 µg/mL (≈ 11.2 µM) | MIC [29]: 8 µg/mL (≈ 22.4 µM) | MIC90 [30]: 4 µg/mL (≈ 11.2 µM) | MIC [31]: 0.12 µg/mL (≈ 0.336 µM) | MIC90 [32]: 2 µg/mL (≈ 5.6 µM) | MIC90 [33]: > 64 µg/mL | MIC90 [34]: 1 µg/mL (≈ 2.8 µM) | MIC [35]: 0.12 µg/mL (≈ 0.336 µM) | MIC [36]: 0.25 µg/mL (≈ 0.7 µM) | MIC90 [37]: 4 µg/mL (≈ 11.2 µM) | MIC90 [38]: 4 µg/mL (≈ 11.2 µM) | MIC90 [39]: 1 µg/mL (≈ 2.8 µM) | MIC90 [40]: 4 µg/mL (≈ 11.2 µM) | MIC90 [41]: 8 µg/mL (≈ 22.4 µM)

C[C@@H](O)[C@H]1C(=O)N2C(C(=O)O)=C(CN(C)[C@@H](C)C(N)=O)S[C@H]12
MIC90 [42]: 0.5 µg/mL (≈ 1.52 µM) | MIC90 [1]: > 64 µg/mL | MIC90 [2]: 0.5 µg/mL (≈ 1.52 µM) | MIC [3]: 0.25 µg/mL (≈ 0.759 µM) | MIC90 [4]: 0.06 µg/mL (≈ 0.182 µM) | MIC90 [5]: 0.25 µg/mL (≈ 0.759 µM) | MIC [6]: 0.12 µg/mL (≈ 0.364 µM) | MIC [7]: 0.06 µg/mL (≈ 0.182 µM) | MIC90 [8]: 8 µg/mL (≈ 24.3 µM) | MIC90 [9]: 0.12 µg/mL (≈ 0.364 µM) | MIC90 [10]: 32 µg/mL (≈ 97.2 µM) | MIC90 [11]: 0.06 µg/mL (≈ 0.182 µM) | MIC90 [12]: 32 µg/mL (≈ 97.2 µM) | MIC90 [13]: 8 µg/mL (≈ 24.3 µM) | MIC90 [16]: 0.25 µg/mL (≈ 0.759 µM) | MIC90 [17]: 1 µg/mL (≈ 3.04 µM) | MIC [18]: 1 µg/mL (≈ 3.04 µM) | MIC90 [19]: 0.06 µg/mL (≈ 0.182 µM) | MIC [20]: 1 µg/mL (≈ 3.04 µM) | MIC90 [21]: 0.5 µg/mL (≈ 1.52 µM) | MIC [22]: > 64 µg/mL | MIC [23]: 0.25 µg/mL (≈ 0.759 µM) | MIC [24]: 0.25 µg/mL (≈ 0.759 µM) | MIC [25]: 0.25 µg/mL (≈ 0.759 µM) | MIC90 [26]: > 64 µg/mL | MIC [27]: 4 µg/mL (≈ 12.1 µM) | MIC90 [28]: 4 µg/mL (≈ 12.1 µM) | MIC [29]: 2 µg/mL (≈ 6.07 µM) | MIC [31]: 1 µg/mL (≈ 3.04 µM) | MIC90 [32]: 2 µg/mL (≈ 6.07 µM) | MIC90 [33]: > 64 µg/mL | MIC90 [34]: 0.5 µg/mL (≈ 1.52 µM) | MIC [35]: 0.015 µg/mL (≈ 0.0455 µM) | MIC [36]: 0.5 µg/mL (≈ 1.52 µM) | MIC90 [39]: 1 µg/mL (≈ 3.04 µM) | MIC90 [41]: 8 µg/mL (≈ 24.3 µM)
